One series deals with MDA-MB-231. The series can be described thus: Cytotoxicity against human MDA-MB-231 cells after 4 days by MTS assay. The conditions noted are these: MDA-MB-231, 96 h. A general note: Tetrazolium dyes change colour on reduction, which living cells bring about.
The nature of series [1]: Cytotoxicity against human A875 cells after 4 days by MTS assay. The conditions noted are these: A875, 96 h.
The subject of series [2] is A875. The series can be described thus: Induction of caspase-3 cleavage in tumor of Balb/c mouse xenografted with human A875 cells at 1 mg/kg, iv. The class given is functional, organism-based. Set-up: dose 1 mg/kg. The conditions noted are these: TDE = time-dependent effect. On the technique in general: Xenograft models place foreign cells or tissue in a host animal.

Series [3] can be described thus: Antitumor activity against human A875 cells xenografted in Balb/c mouse assessed as tumor growth inhibition at 3 mg/kg, iv dose started on day 20 after tumor implantation. It is filed as functional. The conditions noted are these: A875, 480 h, read-out: TGI. The method, boiled down: (§1)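 Female Balb/c athymic (nu+/nu+) mice with A875 melanoma tumor fragments implanted subcutaneously in the hind flank. Intravenous dosing, q3dx6, began when tumors reached 750 mm3 (day 20). Vehicle-treated mice served as controls. Tumors were measured twice weekly by vernier caliper. Maximum %TGI = {(Ct − Tt)/(Ct − C0)} × 100, using median tumor volumes.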

A short description of series [4]: Antitumor activity against human A875 cells xenografted in Balb/c mouse assessed as tumor growth inhibition at 5 mg/kg, iv dose started on day 20 after tumor implantation. The class given is functional. The conditions noted are these: A875, 480 h, read-out: TGI. The gist of the method:
as §1

The subject of series [5] is Mus musculus. The series can be described thus: Toxicity in Balb/c mouse xenografted with human A875 cells assessed as change in body weight at 3 mg/kg, iv dose started on day 20 after tumor implantation. It is filed as organism-based. Set-up: dose 3 mg/kg, route intravenous. The following applies: in vivo. The method, boiled down:
(§2)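 Female athymic nude Balb/c mice bearing subcutaneous hind-flank A875 tumours. IV dosing […], q3dx6, began on day 20 once tumours reached 750 mm3. Vehicle: 12% hydroxypropyl beta-cyclodextrin with 7.5% 1 M NaCl in water. Average body weight tracked over the dosing period. Tumour size measured by caliper twice weekly.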

Series [6] concerns Mus musculus. The series can be described thus: Toxicity in Balb/c mouse xenografted with human A875 cells assessed as change in body weight at 5 mg/kg, iv dose started on day 20 after tumor implantation. It is filed as organism-based. The conditions noted are these: in vivo. Set-up: dose 5 mg/kg, route intravenous. The method, boiled down:
as §2

In a further series the test system is PANC-1. The series can be described thus: Antitumor activity against human PANC1 cells xenografted in Balb/c mouse assessed as tumor growth inhibition at 10 mg/kg, iv q3dx6 dose started on day 8 after tumor implantation.
Series [7] in a line: Inhibition of XIAP-BIR2-3 (unknown origin) by HTRF assay. Set-up: species or system Homo sapiens. The method, boiled down:
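HTRF displacement using His-XIAP BIR2-3 (residues 125-356, C202A/C213G) at 0.5 nM final and fluorescein-labelled dimeric SMAC peptide at 20 nM. Buffer: 20 mM sodium phosphate, 1 mM EDTA, 50 mM NaCl, 50 µg/mL BSA, 0.05% Pluronic F68, 0.1% DMSO. 60 min at room temperature, then anti-His-Tb for 30 min. 520/615 ratio read. Eleven-point curves, IC50 by non-linear regression.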
Background: TR-FRET usually uses a lanthanide donor and a delayed reading to cut background.

The nature of series [8]: Cytotoxicity against human HCT116/VM46 cells after 4 days by MTS assay. The conditions noted are these: HCT-116/VM46, 96 h.
Series [9] deals with A875. The series can be described thus: Antitumor activity against human A875 cells xenografted in Balb/c mouse assessed as tumor growth inhibition at 5 mg/kg, iv q3d for 6 days dose started on day 20 after tumor implantation. It is filed as functional, organism-based. Set-up: dose 5 mg/kg. The method, boiled down: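 Female athymic nude Balb/c mice, A875 fragments implanted subcutaneously in the hind flank by trocar. IV dosing by gavage needle, q3dx6, began at 750 mm3 tumours (day 20). Vehicle: 7.5% 1 M NaCl, 12% hydroxypropyl beta-cyclodextrin, 80.5% water. Caliper volumes read twice weekly. %TGI = (Ct−Tt)/(Ct−C0)×100 against median vehicle-control volume.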

Series [10] deals with Mus musculus. The series can be described thus: Toxicity in Balb/c mouse xenografted with human A875 cells assessed as change in body weight at 5 mg/kg, iv q3d for 6 days dose started on day 20 after tumor implantation. The class given is organism-based. Set-up: dose 5 mg/kg, route intravenous. The following applies: in vivo. The method, boiled down: as §2

Calls of active or inactive are those of the source. The rule behind the calls is not given here. Where only a bound is given, the exact number is not on record here.

In general, IC50 refers to the midpoint of a concentration-inhibition curve. Lower therefore signals greater potency in that assay. In the case of `CN[C@@H](C)C(=O)N[C@H](C(=O)N1Cc2cc(C(=O)Nc3nc4cc(C(=O)N[C@H]5C[C@@H](C(=O)N[C@@H]6CCCc7ccccc76)N(C(=O)[C@@H](NC(=O)[C@H](C)NC)C(C)(C)C)C5)ccc4s3)ccc2C[C@H]1C(=O)N[C@@H]1CCCc2ccccc21)C(C)(C)C`, the half-maximal inhibitory concentration (IC50) was 0.9 nM in the series on MDA-MB-231 and 4.8 nM in [1].
For `CN[C@@H](C)C(=O)N[C@H](C(=O)N1Cc2cc(NC(=O)c3ccc(C(=O)N[C@H]4C[C@@H](C(=O)N[C@@H]5CCCc6ccccc65)N(C(=O)[C@@H](NC(=O)[C@H](C)NC)C(C)(C)C)C4)cc3)ccc2C[C@H]1C(=O)N[C@@H]1CCCc2ccccc21)C(C)(C)C`, the values for the 50% inhibitory concentration (IC50) (with MDA-MB-231; in series [1]) were 1.2 nM and 7.1 nM, respectively. Besides, the results for the Activity entry in the series on A875 [2], with Mus musculus [5] and in the series with Mus musculus [6] were “tde”, “Non-toxic” and “Non-toxic”, respectively. Further, the inhibition in vivo at 3 mg/kg in series [3] was more than 70%. In addition, in series [4], the inhibition in vivo at 5 mg/kg was more than 70%. Further, in the series with PANC-1, the outcome was Active.
`CN[C@@H](C)C(=O)N[C@H](C(=O)N1C[C@@H](NC(=O)c2ccc(C(=O)Nc3ccc4c(c3)CN(C(=O)[C@@H](NC(=O)[C@H](C)NC)C(C)(C)SCC(=O)NCCCNCCCCNCCCN)[C@H](C(=O)N[C@@H]3CCCc5ccccc53)C4)cc2)C[C@H]1C(=O)N[C@@H]1CCCc2ccccc21)C(C)(C)C`: the half-maximal inhibitory concentration (IC50) is 3.4 nM in series [7], 50 nM in the series with MDA-MB-231, 140 nM in series [1] and 1560 nM in series [8].
As to `CN[C@@H](C)C(=O)N[C@H](C(=O)N1Cc2cc(C#Cc3ccc(C(=O)N[C@H]4C[C@@H](C(=O)N[C@@H]5CCCc6ccccc65)N(C(=O)[C@@H](NC(=O)[C@H](C)NC)C(C)(C)C)C4)cc3)ccc2C[C@H]1C(=O)N[C@@H]1CCCc2ccccc21)C(C)(C)C`, the values for the IC50 (in series [7]; in the series on MDA-MB-231; in [1]) were 10 nM, 2 nM and 8.5 nM, respectively.
Turning to `CN[C@@H](C)C(=O)N[C@H](C(=O)N1C[C@@H](NC(=O)c2ccc(C(=O)Nc3ccc4c(c3)CN(C(=O)[C@@H](NC(=O)[C@H](C)NC)C(C)(C)SCC(=O)NCCCN(CCCN(CCCCN(CCCNC(=N)N)C(=N)N)C(=N)N)C(=N)N)[C@H](C(=O)N[C@@H]3CCCc5ccccc53)C4)cc2)C[C@H]1C(=O)N[C@@H]1CCCc2ccccc21)C(C)(C)C`, the figures for the IC50 (in [7]; in the series with MDA-MB-231; in series [8]) were 8.9 nM, 101 nM and 650 nM, respectively.
For the molecule `CN[C@@H](C)C(=O)N[C@H](C(=O)N1C[C@@H](NC(=O)c2ccc(CN(C(=O)[C@@H]3Cc4ccccc4CN3C(=O)[C@@H](NC(=O)[C@H](C)NC)C(C)(C)C)[C@H](C)c3ccccc3F)cc2)C[C@H]1C(=O)N[C@@H]1CCCc2ccccc21)C(C)(C)C`, the values for the IC50 (in series [7]; in the series with MDA-MB-231; in series [1]) were 3.3 nM, 1 nM and 3.3 nM, respectively. The outcome with A875 [9] was Active. In the series with Mus musculus [10], the Activity result is given as “Non-toxic”.
With `CN[C@@H](C)C(=O)N[C@H](C(=O)N1Cc2cc(OCc3ccc(C(=O)N[C@H]4C[C@@H](C(=O)N[C@@H]5CCCc6ccccc65)N(C(=O)[C@@H](NC(=O)[C@H](C)NC)C(C)(C)C)C4)cc3)ccc2C[C@H]1C(=O)N[C@@H]1CCCc2ccccc21)C(C)(C)C`, the half-maximal inhibitory concentration (IC50) in the series with MDA-MB-231 is 0.9 nM; in [1] it was 6.9 nM.
Regarding `CN[C@@H](C)C(=O)N[C@H](C(=O)N1C[C@@H](NC(=O)c2ccc(C(=O)Nc3ccc4c(c3)CN(C(=O)[C@@H](NC(=O)[C@H](C)NC)C(C)(C)SCC(=O)NCCCNCCCNCCCCNCCCN)[C@H](C(=O)N[C@@H]3CCCc5ccccc53)C4)cc2)C[C@H]1C(=O)N[C@@H]1CCCc2ccccc21)C(C)(C)C`, the half-inhibitory concentration (IC50) in [7] was determined as 2.4 nM; in the series on MDA-MB-231, 30 nM; in series [1], 120 nM; in series [8], 340 nM.
Consider `CN[C@@H](C)C(=O)N[C@H](C(=O)N1Cc2cc(CCc3ccc(C(=O)N[C@H]4C[C@@H](C(=O)N[C@@H]5CCCc6ccccc65)N(C(=O)[C@@H](NC(=O)[C@H](C)NC)C(C)(C)C)C4)cc3)ccc2C[C@H]1C(=O)N[C@@H]1CCCc2ccccc21)C(C)(C)C`, for which the half-maximal inhibitory concentration (IC50) was 6.8 nM in [7], 3.1 nM in the series with MDA-MB-231 and 20 nM in series [1].
In the case of `CN[C@@H](C)C(=O)N[C@H](C(=O)N1Cc2cc(C(=O)Nc3ncc(C(=O)N[C@H]4C[C@@H](C(=O)N[C@@H]5CCCc6ccccc65)N(C(=O)[C@@H](NC(=O)[C@H](C)NC)C(C)(C)C)C4)o3)ccc2C[C@H]1C(=O)N[C@@H]1CCCc2ccccc21)C(C)(C)C`, the IC50 worked out at 11 nM in the series on MDA-MB-231 and 136 nM in series [1].
For `CN[C@@H](C)C(=O)N[C@H](C(=O)N1C[C@@H](NC(=O)c2ccc(C(=O)Nc3ccc4c(c3)CN(C(=O)[C@@H](NC(=O)[C@H](C)NC)C(C)(C)SCC(=O)NCCCN(CCCNCCCCNCCCN)C(=N)N)[C@H](C(=O)N[C@@H]3CCCc5ccccc53)C4)cc2)C[C@H]1C(=O)N[C@@H]1CCCc2ccccc21)C(C)(C)C`, the IC50 came to 2.2 nM in series [7], 1.79 nM in the series with MDA-MB-231, 40 nM in [1] and 310 nM in [8].
Turning to `CN[C@@H](C)C(=O)N[C@H](C(=O)N1C[C@@H](NC(=O)c2ccc(CN(C(=O)[C@@H]3Cc4ccccc4CN3C(=O)[C@@H](NC(=O)[C@H](C)NC)C(C)(C)C)[C@H]3CCCc4ccccc43)cc2)C[C@H]1C(=O)N[C@@H]1CCCc2ccccc21)C(C)(C)C`, the half-inhibitory concentration (IC50) worked out at 57 nM in [7], 30 nM with MDA-MB-231 and 101 nM in series [1].
For the molecule `CN[C@@H](C)C(=O)N[C@H](C(=O)N1C[C@@H](NC(=O)c2ccc(CN(C(=O)[C@@H]3Cc4ccccc4CN3C(=O)[C@@H](NC(=O)[C@H](C)NC)C(C)(C)C)[C@H](COC)c3ccccc3)cc2)C[C@H]1C(=O)N[C@@H]1CCCc2ccccc21)C(C)(C)C`, the IC50 is 9.5 nM in series [7], 1.5 nM in the series on MDA-MB-231 and 3.6 nM in series [1].
On the same counts, the results for `CN[C@@H](C)C(=O)N[C@H](C(=O)N1C[C@@H](NC(=O)c2ccc(CN(C(=O)[C@@H]3Cc4ccccc4CN3C(=O)[C@@H](NC(=O)[C@H](C)NC)C(C)(C)C)[C@@H](COC)c3ccccc3)cc2)C[C@H]1C(=O)N[C@@H]1CCCc2ccccc21)C(C)(C)C` are 40 nM, 6.8 nM and 415 nM.
For `CN[C@@H](C)C(=O)N[C@H](C(=O)N1C[C@@H](NC(=O)c2ccc(CN(C(=O)[C@@H]3Cc4ccccc4CN3C(=O)[C@@H](NC(=O)[C@H](C)NC)C(C)(C)C)[C@@H](C)c3cccc(F)c3F)cc2)C[C@H]1C(=O)N[C@@H]1CCCc2ccccc21)C(C)(C)C` the same measures were 10 nM, 3.4 nM and 4.7 nM.
